# CHOP UPR activ: apoptotic UPR (CHOP) activation; CHO-CHOP luciferase reporter, luminescence; percent of tunicamycin response over DMSO baseline; activation, % at 10 µM; 0.34% of 330,000 active; AID 449763;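 active = at 10 µM dose, activation of 40% or more, normalized to positive control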;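 also: 100% = tunicamycin at 10 µg/mL and 0% = DMSO alone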
#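 Dosing – one dose, 10 µM in 0.5% DMSO · System – CHO-CHOP cells, stable luciferase reporter of PERK-eIF2a-CHOP signalling · Input – 500 cells/well · Control set – tunicamycin 10 µg/mL final as positive, DMSO-only wells as negative · Timing – 6 h compound treatment, 37 °C · Measure – % activation vs tunicamycin · Technique – luminescence read with Steady-Glo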
# VLA-4 inh: inhibition in a human VLA-4 binding assay; P13612; VLA-4 expressing cells, ligand binding flow cytometry; inhibition, % (about 7 µM as worked out from the volumes in the protocol); 0.2% of 330,000 active; in the data active = inhibition above about 50%
# CHOP inhibitor: blocks CHOP induction under ER stress; inhibition, % at 10 µM; 3.8% of 220,000 active; AID 2732; CHO-K1 CHOP-promoter luciferase, tunicamycin-induced, 15-18 h;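 active = compounds that reduced the stress-induced luciferase reporter signal by more than about 70% of percent inhibition, limit read from the data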;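 also: 0% = tunicamycin plus vehicle and 100% = wells without tunicamycin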
# XBP1 UPR activ: activators of adaptive arm of unfolded protein response (XBP1); CHO-XBP1 luciferase reporter, IRE1-XBP1 UPR activation, luminescence; percent of tunicamycin response, DMSO as zero; activation, % at 20 µM; 0.33% of 330,000 active; AID 463104;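 active = versus positive control, 20 µM dose yields 30% or more activation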;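 also: 100% = tunicamycin at 10 µg/mL and 0% = DMSO only wells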
#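 assay system = CHO-XBP1 luciferase reporter cells | amount = 1000 cells/well | buffer or medium = F12 plus 10% FBS | compound dosing = single point, 20 µM final compound, 1% DMSO | incubation = 16-18 h cell attachment at 37 °C, then 6 h compound exposure | detection = Steady-Glo luminescence read | controls = tunicamycin 10 µg/mL and vehicle-only wells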
# B2AR ag: human beta-2 adrenergic receptor agonism by FAP | P07550 | Am2.2-beta2AR cells, FAP receptor internalization, flow cytometry | response, % (no concentration beside the values) | 0.43% of 340,000 active | AID 504454;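 active = response above a set limit, near 3 SD of response in nonfluorescent compounds, cut at about 42% in these data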
# Target sequence (P07550 whole entry, looked up): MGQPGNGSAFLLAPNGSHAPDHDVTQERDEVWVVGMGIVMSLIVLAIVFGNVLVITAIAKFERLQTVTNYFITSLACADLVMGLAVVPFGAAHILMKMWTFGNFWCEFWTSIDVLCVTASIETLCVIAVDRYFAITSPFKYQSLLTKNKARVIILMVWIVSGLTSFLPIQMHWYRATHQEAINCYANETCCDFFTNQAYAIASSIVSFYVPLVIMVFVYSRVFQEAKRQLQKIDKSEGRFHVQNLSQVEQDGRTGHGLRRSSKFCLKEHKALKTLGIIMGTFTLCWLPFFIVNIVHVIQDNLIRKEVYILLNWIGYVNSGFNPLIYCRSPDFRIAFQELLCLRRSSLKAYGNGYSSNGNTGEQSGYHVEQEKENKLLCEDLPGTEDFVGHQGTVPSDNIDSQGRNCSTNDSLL
# CHOP UPR conf: apoptotic UPR (CHOP) activation, confirmed; shares compounds with CHOP UPR activ; CHO-CHOP cells, CHOP-luciferase reporter luminescence; percent of tunicamycin response, DMSO as zero; activation, % at 10 µM; 64% of 1,000 active; AID 463112; in the data active = activation above about 33%;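 also: 0% = DMSO wells and 100% = tunicamycin 10 µg/mL wells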
# An asterisk follows results filed as active; i = inactive; . = not tested or not shown. The entries come from a sample that favours hits as a whole.
SMILES,CHOP UPR activ,VLA-4 inh,CHOP inhibitor,XBP1 UPR activ,B2AR ag,CHOP UPR conf
CCCCCCCCCn1c2c(c(=N)c3c1CCC3)CCC2,57*,-2,.,23,6,43*
C/C(=N\Nc1nc(C)cc(=O)[nH]1)C1CC1,-2,3,8,2,0,.
COc1ccc(C(=O)C(CN2CCOCC2)c2ccccc2)cc1 (stereo not drawn),46*,42,-42,-2,5,36*
CC(=O)c1ccc(NC(=O)COC(=O)c2ccccc2N=Nc2ccc(N(C)C)cc2)cc1,44*,10,29,9,6,55*
CC(C)c1nc(SCC(=O)Nc2ccc3c(c2)OCCO3)c2c(=O)n(C)c(=O)n(C)c2n1,2,-10,59,4,3,.
ClC1=C(Cl)C(Cl)=C(Cl)C1=C/C=C/c1ccccc1,55*,3,95*,30,9,29
COc1cc(C(=O)c2ccccc2C(=O)O)c(OC)c2c1CCCC2,.,.,.,.,-4,.
COc1ccc(C(=O)C(CN2CCCC2)c2ccccc2)cc1 (stereo not drawn),66*,16,-54,1,-9,39*
CCOC(=O)c1c(C)oc2c1c(C(c1ccccc1)N1CCOCC1)c(O)c1ccccc12 (stereo not drawn),62*,15,-23,11,5,73*
CC1(C)C(=O)Nc2ccccc2N1C(=O)Cn1ncc(Cl)c(Cl)c1=O,50*,32,-104,2,-2,4
C=CC[C@@H](Cc1ccc(F)cc1)C(=O)OC[C@@H]1CCCN1C(=O)[C@H](CC=C)CC(=O)N(CCO)Cc1ccccc1,1,9,.,0,1,.
CCOC(=O)C1CCN(Cc2ccc(O)c3ncccc23)CC1,235*,9,.,6,0,142*
Cn1cc([N+](=O)[O-])c(C(=O)Nc2cc(Oc3ccccc3)cc([N+](=O)[O-])c2)n1,.,34,-36,.,36,.
O=C(CN1CCN(S(=O)(=O)c2ccc(Cl)cc2)CC1)c1ccc(O)c(O)c1,71*,6,.,22,16,5
COc1ccc(N=C2S/C(=C\c3ccc(N4CCOCC4)o3)C(=O)N2CCc2c[nH]c3ccccc23)cc1,139*,i,37,-7,-499,73*
CCc1ccc(N2C(=O)C(Cl)=C(Nc3ccc(C(=O)N4CCCC4)cc3)C2=O)cc1,104*,-74,.,-6,3,0
CCN(CC)c1ccc2c(Cl)c(Br)c(=O)oc2c1,194*,.,94*,1,.,18
CCN(CC)c1ccc2c(C)c(Cl)c(=O)oc2c1,3,-4,18,1,11,.
CCC(C)C(NC(=O)c1ccc(Cl)cc1Cl)C(=O)O (stereo not drawn),0,14,38,-2,-2,.
COc1ccc(-n2nc(C#N)c(Cl)cc2=O)cc1,149*,.,101*,-6,90*,73*
COc1cc(NC(=O)COC(=O)CNC(=O)C2CCCCC2)cc(OC)c1,-1,5,.,-2,8,.
CN(C)S(=O)(=O)c1ccc(C(=O)OCC(=O)Nc2sc3c(c2C#N)CCCCC3)cc1,4,5,-31,0,0,.
COc1ccc2c(C(=O)NCc3ccc4c(c3)OCO4)c(-c3ccc(S(C)(=O)=O)cc3)sc2c1,2,8,.,1,16,.
O=C(Cc1ccccc1[N+](=O)[O-])NCCCc1ccccc1,2,2,.,-2,-5,.
COc1ccc(C(=O)/C=C2/C(=O)Nc3ccccc32)c(OC)c1,109*,11,.,5,23,114*
CC(/C=C/c1ccco1)=N\NC(=O)CNc1cccc(C)c1,-1,3,7,0,-15,.
Cc1cccc(N=Nc2ccc(O)c3ncccc23)c1,86*,1,105*,7,9,69*
O=C(c1ccc(Cl)cc1)C(CN1CCCC1)c1ccccc1 (stereo not drawn),151*,25,.,0,34,170*
O=C(/C=C/c1ccc(O)c(O)c1)OCCc1ccccc1,52*,-1,-17,6,10,145*
O=C(/C=C/c1ccc([N+](=O)[O-])cc1)c1ccccc(=O)c1O,.,.,.,.,29,.
